Source: PubChem
In the library only some 2.4% were active in any assay of this set; here they are far more common.
NR2E3 ag-1: activates human NR2E3 receptor; Q9Y5X4; CHO-S Gal4-NCOR/VP16-NR2E3 two-hybrid, luciferase; inhibition of corepressor binding, % at 3.98 µM; 0.35% of 360,000 active; AID 602229;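 active means inhibition above the mean of all tested compounds plus 3 SD, cut at about 70% in these data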;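 further: higher means lower luciferase signal from less NR2E3 corepressor binding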
Target sequence (Q9Y5X4 whole entry, looked up, the tested form may be a part): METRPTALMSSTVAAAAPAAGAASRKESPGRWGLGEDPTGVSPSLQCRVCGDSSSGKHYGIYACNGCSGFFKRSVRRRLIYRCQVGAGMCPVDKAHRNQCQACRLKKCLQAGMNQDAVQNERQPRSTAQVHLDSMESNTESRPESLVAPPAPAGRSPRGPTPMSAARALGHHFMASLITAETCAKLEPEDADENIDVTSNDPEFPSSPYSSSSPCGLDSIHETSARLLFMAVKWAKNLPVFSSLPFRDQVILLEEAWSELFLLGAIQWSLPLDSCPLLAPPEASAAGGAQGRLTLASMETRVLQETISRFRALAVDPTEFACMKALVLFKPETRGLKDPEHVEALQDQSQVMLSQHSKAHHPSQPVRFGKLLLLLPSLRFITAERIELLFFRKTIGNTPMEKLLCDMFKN
MPTP inh: permeability transition pore inhibition. isolated mouse mitochondria, Ca2+ swelling absorbance, 30 min. inhibition, % at 10 µM. 1.4% of 360,000 active. AID 602449;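 active means inhibition of 50% or more, scaled per plate between neutral and stimulator controls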
697 NFkB inh: lowers PMA/ionomycin-induced NF-kB signal in 697 B cells | inhibition, % at 4 µM | 697 B-cell NF-kB luciferase reporter, 16 h | AID 435022 | 0.33% of 330,000 active; in the data active means inhibition above about 35%
aDG glyco act: increases alpha dystroglycan glycosylation; Pro5-aDG cells, alpha-DG glycosylation AlphaScreen (IIH6); 0% Pro5, 100% B10-LARGE cell signal; activation, % at 10 µM; 0.22% of 360,000 active;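 active means activation of at least 8% versus controls, or a plate z-score of at least 8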;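 further: Pro5 are CHO cells carrying HIG-tagged alpha-DG that lacks glycosylation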
NR2E3 ag-2: activates human photoreceptor nuclear receptor NR2E3 | GST-NR2E3/biotin-RetCOR TR-FRET, 1536-well | AID 2300 | inhibition of corepressor binding, % at 4.78 µM | 0.12% of 320,000 active | Q9Y5X4;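 active means percent inhibition above the cutoff of mean plus 3 SD of all tested compounds, set per screening campaign, cut at about 20% in these data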
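Material: NR2E3–RetCOR corepressor complex | Quantity: 1.35 nM GST-tagged NR2E3 final | Schedule: 5 h at 4 °C | Replication: Singlicate compound wells | Reagent: RetCOR corepressor, biotinylated, 7 nM | Controls: Biotin wells as high control, 0.6% DMSO wells as low control | Signal: TR-FRET, Eu(K)-anti-GST donor, streptavidin-D2 acceptor, ex 340, em 617/671 nm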
Jurkat NFkB inh: lowers PMA/ionomycin-induced NF-kB signal in Jurkat cells; PMA/ionomycin-induced NF-kB luciferase reporter, luminescence; inhibition, % at 4 µM; 0.53% of 330,000 active; AID 435003; in the data active means inhibition above about 50%
Jurkat NFkB conf: inhibitors of the PMA/ionomycin-induced NF-kB reporter in Jurkat cells, retest. AID 435020. 27% of 2,700 active. inhibition, % at 4 µM. shares compounds with Jurkat NFkB inh. Jurkat NF-kB luciferase, 16 h;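 active means inhibition reaching about 45% at 4 µM in either replicate, limit read from the data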
Hits are given with their value; – = inactive; · = no result given.

SMILES | NR2E3 ag-1 | MPTP inh | 697 NFkB inh | aDG glyco act | NR2E3 ag-2 | Jurkat NFkB inh | Jurkat NFkB conf
CC(C)(C)NCC(O)COc1c(F)cc(Br)cc1F (stereo not given) | – | – | – | – | – | – | ·
Cc1cc(C(=O)Nc2cnc3ccccc3c2)ccc1[N+](=O)[O-] | – | – | – | – | – | – | ·
COc1ccc(C2CC(c3ccc4ccccc4c3)=NN2C(=O)COC(=O)C2CCC(=O)N2)cc1 (stereo not given) | – | – | – | – | – | – | –
COc1ccc(-c2[nH]n(-c3ccc([N+](=O)[O-])cc3)c(=O)c2C=NCc2ccc(F)cc2)cc1 | – | – | – | – | – | – | ·
Cc1ccc(-c2noc(CCC(=O)NCCN3CCN(Cc4ccccc4)CC3)n2)cc1 | – | – | – | – | – | – | ·
Cc1ccc(CNC(=O)Cc2ccc(-n3cccc3)cc2)cc1 | – | – | – | – | – | 52.7 | –
COC(=O)c1ccc(Oc2ccc3nnc(C)n3n2)cc1 | – | – | – | – | – | – | ·
C=CCNC(=O)c1cc(-c2ccc(Br)cc2)on1 | – | – | – | – | – | – | –
CC(C)(C)N1C(=O)Cc2c1nc(N)c1c(N)nc(N3CCCCC3CO)c(C#N)c21 (stereo not given) | – | – | – | – | – | 55.9 | –
Cc1nnc(SCC(=O)N2CCCC2)n(N)c1=O | – | – | – | – | – | – | ·
Cc1ccc(NC(=O)CSc2nc(-c3ccco3)cc(C(F)(F)F)n2)cc1C | – | – | – | – | – | 71.1 | 49.3
Oc1ccc(C2=NNC(=NCc3ccc4c(c3)OCO4)SC2)c(O)c1 | – | – | – | – | – | 52.4 | –
COc1ccc(NC(=O)Nc2ccc(OC)cc2)cc1 | – | – | – | – | – | – | ·
O=C(Nc1ccc(-n2cc(Br)cn2)cc1)c1ccncc1 | – | – | – | – | – | – | ·
Cc1ccc2[nH]c(=O)c(C3C(C#N)=C(N)Oc4c3ccc3cccnc43)cc2c1 (stereo not given) | – | – | – | – | – | – | ·
O=C(CCn1nnnc1CN1CCOCC1)N1CCC(c2ccccc2F)C1 (stereo not given) | – | – | – | – | – | – | ·
c1ccc(-c2noc(-c3ccncc3)n2)nc1 | – | – | – | – | – | – | ·
Cc1ccc(NC(=S)N2CCC(c3ccccc3)C2)c(Cl)c1 (stereo not given) | – | – | – | – | – | – | –
N#CC1=C(N)Oc2c(ccc3cccnc23)C1c1ccccc1 (stereo not given) | – | – | – | – | – | 65.6 | –
CCOC(=O)c1sc(=NC(=O)c2cccc(C)c2)n(C)c1C | – | – | – | – | – | – | –
c1ccc(-c2noc(-c3ccc4c(c3)OCO4)n2)nc1 | – | – | – | – | – | 68.0 | 69.2
COc1cccc(OC)c1C(=O)OCC(=O)NC1CCCCCC1 | – | – | – | – | – | – | ·
CCN1/C(=C/c2cccc[n+]2C)Sc2ccc(OC)cc21 | – | – | – | – | – | 72 | –
CCc1cc2c(=O)n(Cc3ccco3)c(SCc3c(C)noc3C)nc2s1 | – | – | – | – | – | 55 | –
CCCCCCCCn1cnc2c(N)c(C)c(C)cc21 | – | – | – | – | – | 74.7 | –
SMILES | NR2E3 ag-1 | MPTP inh | 697 NFkB inh | aDG glyco act | NR2E3 ag-2 | Jurkat NFkB inh | Jurkat NFkB conf
O=C(COC(=O)c1ccncc1)Nc1cc(S(=O)(=O)N2CCOCC2)ccc1Cl | – | – | – | – | – | – | ·
COC(=O)c1ccccc1NC(=O)CSc1nc(-c2ccco2)cc(C(F)(F)F)n1 | – | – | – | – | – | 56.1 | –
Cn1c(N)c(C(=O)Nc2ccc3ccccc3c2)sc1=S | – | – | – | – | – | – | –
Cc1cnc(NC(=O)c2cc(-c3ccccc3)nn2-c2ccccc2)s1 | – | – | · | – | · | · | ·
COc1ccc(OC)c(C(=O)c2ccc(C(=O)Nc3ccc4ccccc4c3)cc2)c1 | – | – | – | – | – | – | ·
CC[n+]1c(/C=C/c2c[nH]c3ccccc23)ccc2cc(C)ccc21 | · | · | – | · | · | 93 | –
CN(c1ccccc1)S(=O)(=O)c1ccc(NC(=O)c2nc(S(C)(=O)=O)ncc2Cl)cc1 | – | – | – | – | – | 53.2 | –
N/C(=C\C(=O)c1cc(Cl)ccc1O)C(Cl)(Cl)Cl | – | – | – | – | – | 64.0 | –
Cc1[nH]n(-c2ccc([N+](=O)[O-])cc2)c(=O)c1C=NCC1CCCO1 (stereo not given) | – | – | – | – | – | – | ·
